Measured values collected from several papers.
Each line is one published result; the experiments were not run side by side.
Target: Serine/threonine-protein kinase MRCK alpha (CDC42BPA, Homo sapiens, UniProt Q5VT25)

| SMILES | read-out | action | method | concentration | measurement | value |
| --- | --- | --- | --- | --- | --- | --- |
| O=C1Nc2ccc(Cl)cc2C1=Cc1cc(Cl)c(O)c(Cl)c1 | cell-free assay | – | – | 0.5 µM | remaining signal | 96.1% |
| COc1cc2ncnc(Nc3ccc(Oc4ccccc4)cc3C)c2cc1OC | enzyme activity | inhibitor | – | 1 µM | inhibition | 6% |
| CCN(CC)CCNC(=O)c1c(C)[nH]c(/C=C2\C(=O)Nc3ccc(F)cc32)c1C | enzyme activity | inhibitor | – | 0.3 µM | inhibition | 8% |
| CNCc1ccccc1-c1csc([C@@H](C)Nc2nc(C)nc3cc(OC)c(OC)cc23)c1 | cell-free assay | – | competition with immobilised ligand | 1 µM | remaining binding | 67% |
| CC(C)(C)c1nc2c(s1)c1nc(N)ncc1c1ccc(NS(=O)(=O)c3c(F)cccc3F)c(F)c12 | enzyme activity | inhibitor | radiometric | 1 µM | remaining activity | 82% |
| CC(C)(O)c1cncc(-c2nc3ccc(F)cc3n2C2CC2)c1 | cell-free assay | – | competition with immobilised ligand | 1 µM | remaining binding | 100% |
| Cc1ccc(Nc2nccc(N(C)c3ccc4c(C)n(C)nc4c3)n2)cc1S(N)(=O)=O | enzyme activity | inhibitor | – | 10 µM | inhibition | 1% |
| N#Cc1ccc(Nc2ccc3[nH]c(=O)[nH]c3c2)c(Cl)c1 | cell-free assay | – | competition with immobilised ligand | 1 µM | remaining binding | 100% |
| N#CCCc1ccc2c(c1)-c1[nH]c3ccc([N+](=O)[O-])cc3c1CC(=O)N2 | cell-free assay | – | – | 0.5 µM | remaining signal | 73.1% |
| CN(C)c1ncnc(-c2ccc3nc(Nc4cc(CN5CCN(C(=O)CC(F)(F)F)CC5)ccn4)[nH]c3c2)c1Cl | cell-free assay | – | competition with immobilised ligand | 1 µM | remaining binding | 100% |
| O=C(Nc1cnn(-c2csc(C(=O)NC3COC3)c2)c1)Nc1c(F)cccc1Cl | enzyme activity | inhibitor | – | 5 µM | remaining activity | 99% |
| CCCOc1ccc(OC)c(F)c1C(=O)c1ccc(C(=O)N[C@@H]2CNC[C@H]2NC(=O)c2ccc3[nH]ncc3c2)cc1 | enzyme activity | inhibitor | – | 0.75 µM | remaining activity | 20% |
| CC/C(=N\NC(=O)NCc1cccc(O)c1)c1ccc(O)c(C)c1O | enzyme activity | inhibitor | – | 0.1 µM | inhibition | 49.7% |
| CCS(=O)(=O)c1cc2cc(C[C@](O)(CC(C)(C)c3ccc(F)cc3C(N)=O)C(F)(F)F)[nH]c2cn1 | cell-free assay | – | competition with immobilised ligand | 1 µM | remaining binding | 89% |
| Nc1ncnc2occ(-c3ccc(NC(=O)Nc4cc(C(F)(F)F)ccc4F)cc3)c12 | enzyme activity | inhibitor | – | 20 µM | remaining activity | 0.05% |
| Cc1ccc(C(=O)Nc2ccc(CN3CCN(C)CC3)c(C(F)(F)F)c2)cc1C#Cc1cnc2cccnn12 | enzyme activity | inhibitor | – | 23.5 nM | remaining activity | 99% |
| Cc1sc(C(=O)NC2COC2)cc1-n1cc(NC(=O)Nc2c(F)cccc2Cl)cn1 | enzyme activity | inhibitor | – | 10 µM | remaining activity | 104% |
| COc1ccc2cc(OCC3(C(=O)O)CN(C(=O)c4ccc(F)cc4)C3)ccc2c1 | cell-free assay | – | competition with immobilised ligand | 1 µM | remaining binding | 100% |
| Cc1cc(NC(=O)c2cccc3cc(-c4cccc5[nH]nc(N)c45)ccc23)ccc1F | enzyme activity | inhibitor | – | 0.1 µM | activity vs control | 92% |
| CCN(CC)c1ccc(C2=NNC(=O)CC2C)cc1[N+](=O)[O-] (stereo not shown) | enzyme activity | inhibitor | – | 10 µM | remaining activity | 78% |
| c1ccc(N2CCN(Cc3nc4ccccc4[nH]3)CC2)nc1 | cell-free assay | – | competition with immobilised ligand | 1 µM | remaining binding | 100% |
| CNC(=O)c1cc(Oc2ccc(NC(=O)Nc3ccc(Cl)c(C(F)(F)F)c3)cc2)ccn1 | enzyme activity | inhibitor | – | 0.3 µM | inhibition | 9% |
